Experimental data: ChEMBL document CHEMBL4152223 (Eur J Med Chem, 2018)
pIC50: −log10 of the molar value. ≈ marks a conversion by molar mass, not a printed value.

How the values were obtained:
Mycobacterium kansasii [1] = assay: Antimycobacterial activity against Mycobacterium kansasii 6509/96 after 21 days; assay type: functional; conditions: 6509/96, 504 h
Mycobacterium kansasii [2] = assay: Antimycobacterial activity against Mycobacterium kansasii 235/80 after 14 days; assay type: functional; conditions: 235/80, 336 h
Mycobacterium kansasii [3] = assay: Antimycobacterial activity against Mycobacterium kansasii 6509/96 after 14 days; assay type: functional; conditions: 6509/96, 336 h
Mycobacterium avium [4] = assay: Antimycobacterial activity against INH/RIF/OFX resistant Mycobacterium avium 330/88 after 21 days; assay type: functional; conditions: 330/88, 504 h
Mycobacterium avium [5] = assay: Antimycobacterial activity against INH/RIF/OFX resistant Mycobacterium avium 330/88 after 14 days; assay type: functional; conditions: 330/88, 336 h
Mycobacterium kansasii [6] = assay: Antimycobacterial activity against Mycobacterium kansasii 6509/96 after 7 days; assay type: functional; conditions: 6509/96, 168 h
[7] = system: Mycobacterium tuberculosis; assay: Antimycobacterial activity against Mycobacterium tuberculosis H37Rv after 14 days; assay type: functional; conditions: 336 h
Mycobacterium kansasii [8] = assay: Antimycobacterial activity against Mycobacterium kansasii 235/80 after 21 days; assay type: functional; conditions: 235/80, 504 h
[9] = system: Mycobacterium tuberculosis; assay: Antimycobacterial activity against Mycobacterium tuberculosis H37Rv after 21 days; assay type: functional; conditions: 504 h
Mycobacterium kansasii [10] = assay: Antimycobacterial activity against Mycobacterium kansasii 235/80 after 7 days; assay type: functional; conditions: 235/80, 168 h
HepG2 = assay: Cytotoxicity against human HepG2 cells assessed as reduction in cell viability by MTS assay; assay type: cell-based
In short: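 HepG2 human hepatocellular carcinoma cells (passage 2-4) were cultured in Eagle's MEM with 10% FBS, 1% L-glutamine and non-essential amino acids. Compounds were dissolved in DMSO and tested in triplicate at eight concentrations. Viability was read by colorimetric MTS tetrazolium reduction. Controls were 100% viability and 0% viability (10% DMSO). IC50 is the concentration reducing viability to 50% of control.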

[11] = Selectivity index, ratio of IC50 for human HepG2 cells to MIC for Mycobacterium tuberculosis H37Rv after 14 days; assay type: toxicity; conditions: read-out: Selectivity Index
In short: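 SI is calculated as HepG2 IC50 divided by MIC. HepG2 cells (passage 2-4) were grown in EMEM with 10% FBS, L-glutamine and non-essential amino acids. Compounds in DMSO were tested in triplicate at eight concentrations, and viability was read by MTS tetrazolium reduction. IC50 is the concentration reducing viability to 50% of control. 10% DMSO served as the 0% viability control.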

| SMILES | MIC (Mycobacterium kansasii [1]) [µM] | MIC (Mycobacterium kansasii [2]) [µM] | MIC (Mycobacterium kansasii [3]) [µM] | MIC (Mycobacterium avium [4]) [µM] | MIC (Mycobacterium avium [5]) [µM] | MIC (Mycobacterium kansasii [6]) [µM] | MIC [7] [µM] | MIC (Mycobacterium kansasii [8]) [µM] | MIC [9] [µM] | MIC (Mycobacterium kansasii [10]) [µM] | pIC50 (HepG2) | selectivity ratio at 336 h [11] |
| --- | --- | --- | --- | --- | --- | --- | --- | --- | --- | --- | --- | --- |
| CCCCCCCNc1nnc(-c2ccncc2)o1 | 500 (≈ 130 µg/mL) | 500 (≈ 130 µg/mL) | 500 (≈ 130 µg/mL) | 500 (≈ 130 µg/mL) | 500 (≈ 130 µg/mL) | 250 (≈ 65.1 µg/mL) | 125 (≈ 32.5 µg/mL) | 500 (≈ 130 µg/mL) | 125 (≈ 32.5 µg/mL) | 250 (≈ 65.1 µg/mL) | – | – |
| CCCCCCCCCCCCCNC(=O)NNC(=O)c1ccncc1 | 62.5 (≈ 22.7 µg/mL) | 32 (≈ 11.6 µg/mL) | 62.5 (≈ 22.7 µg/mL) | 125 (≈ 45.3 µg/mL) | 125 (≈ 45.3 µg/mL) | 32 (≈ 11.6 µg/mL) | 32 (≈ 11.6 µg/mL) | 62.5 (≈ 22.7 µg/mL) | 62.5 (≈ 22.7 µg/mL) | 16 (≈ 5.8 µg/mL) | < 4.00 | – |
| CCCCCCCCCCCCCCCCNC(=O)NNC(=O)c1ccncc1 | 62.5 (≈ 25.3 µg/mL) | 62.5 (≈ 25.3 µg/mL) | 62.5 (≈ 25.3 µg/mL) | 125 (≈ 50.6 µg/mL) | 125 (≈ 50.6 µg/mL) | 32 (≈ 12.9 µg/mL) | 32 (≈ 12.9 µg/mL) | 62.5 (≈ 25.3 µg/mL) | 62.5 (≈ 25.3 µg/mL) | 32 (≈ 12.9 µg/mL) | < 4.30 | – |
| CCNc1nnc(-c2ccncc2)o1 | > 1000 | > 1000 | > 1000 | > 1000 | > 1000 | 1000 (≈ 190 µg/mL) | > 1000 | > 1000 | > 1000 | 1000 (≈ 190 µg/mL) | – | – |
| CCCCCCCCCCCCCNc1nnc(-c2ccncc2)o1 | 250 (≈ 86.1 µg/mL) | 250 (≈ 86.1 µg/mL) | 250 (≈ 86.1 µg/mL) | 250 (≈ 86.1 µg/mL) | 250 (≈ 86.1 µg/mL) | 125 (≈ 43.1 µg/mL) | 250 (≈ 86.1 µg/mL) | 250 (≈ 86.1 µg/mL) | 250 (≈ 86.1 µg/mL) | 250 (≈ 86.1 µg/mL) | – | – |
| CCCCCCCCCCCCCCCCCCNC(=O)NNC(=O)c1ccncc1 | 250 (≈ 108 µg/mL) | 250 (≈ 108 µg/mL) | 250 (≈ 108 µg/mL) | 250 (≈ 108 µg/mL) | 250 (≈ 108 µg/mL) | 250 (≈ 108 µg/mL) | 250 (≈ 108 µg/mL) | 250 (≈ 108 µg/mL) | 250 (≈ 108 µg/mL) | 250 (≈ 108 µg/mL) | < 4.30 | – |
| CCCCCCCCCCCNc1nnc(-c2ccncc2)o1 | 250 (≈ 79.1 µg/mL) | 16 (≈ 5.06 µg/mL) | 125 (≈ 39.6 µg/mL) | 500 (≈ 158 µg/mL) | 500 (≈ 158 µg/mL) | 125 (≈ 39.6 µg/mL) | 32 (≈ 10.1 µg/mL) | 32 (≈ 10.1 µg/mL) | 32 (≈ 10.1 µg/mL) | 8 (≈ 2.53 µg/mL) | 3.76 | 5.4 |
| CNc1nnc(-c2ccncc2)o1 | 1000 (≈ 176 µg/mL) | 1000 (≈ 176 µg/mL) | 1000 (≈ 176 µg/mL) | > 1000 | > 1000 | 1000 (≈ 176 µg/mL) | 500 (≈ 88.1 µg/mL) | > 1000 | 500 (≈ 88.1 µg/mL) | 500 (≈ 88.1 µg/mL) | – | – |
| CCCCCCCCCCCNC(=O)NNC(=O)c1ccncc1 | 125 (≈ 41.8 µg/mL) | 32 (≈ 10.7 µg/mL) | 125 (≈ 41.8 µg/mL) | 125 (≈ 41.8 µg/mL) | 125 (≈ 41.8 µg/mL) | 62.5 (≈ 20.9 µg/mL) | 32 (≈ 10.7 µg/mL) | 62.5 (≈ 20.9 µg/mL) | 62.5 (≈ 20.9 µg/mL) | 16 (≈ 5.35 µg/mL) | < 4.30 | – |
| CCCCCCCCCNc1nnc(-c2ccncc2)o1 | 250 (≈ 72.1 µg/mL) | 250 (≈ 72.1 µg/mL) | 250 (≈ 72.1 µg/mL) | 125 (≈ 36 µg/mL) | 125 (≈ 36 µg/mL) | 125 (≈ 36 µg/mL) | 62.5 (≈ 18 µg/mL) | 250 (≈ 72.1 µg/mL) | 62.5 (≈ 18 µg/mL) | 125 (≈ 36 µg/mL) | < 4.30 | – |
| CCCCCCCCNC(=O)NNC(=O)c1ccncc1 | 250 (≈ 73.1 µg/mL) | 62.5 (≈ 18.3 µg/mL) | 125 (≈ 36.5 µg/mL) | 250 (≈ 73.1 µg/mL) | 250 (≈ 73.1 µg/mL) | 62.5 (≈ 18.3 µg/mL) | 62.5 (≈ 18.3 µg/mL) | 125 (≈ 36.5 µg/mL) | 125 (≈ 36.5 µg/mL) | 32 (≈ 9.36 µg/mL) | < 3.30 | – |
| CCCCCCCCCCCCCCCNc1nnc(-c2ccncc2)o1 | 250 (≈ 93.1 µg/mL) | 125 (≈ 46.6 µg/mL) | 250 (≈ 93.1 µg/mL) | 500 (≈ 186 µg/mL) | 250 (≈ 93.1 µg/mL) | 125 (≈ 46.6 µg/mL) | 125 (≈ 46.6 µg/mL) | 250 (≈ 93.1 µg/mL) | 125 (≈ 46.6 µg/mL) | 62.5 (≈ 23.3 µg/mL) | – | – |
| CCCCCCCCCCCCCCCNC(=O)NNC(=O)c1ccncc1 | 125 (≈ 48.8 µg/mL) | 62.5 (≈ 24.4 µg/mL) | 62.5 (≈ 24.4 µg/mL) | 125 (≈ 48.8 µg/mL) | 125 (≈ 48.8 µg/mL) | 62.5 (≈ 24.4 µg/mL) | 32 (≈ 12.5 µg/mL) | 62.5 (≈ 24.4 µg/mL) | 62.5 (≈ 24.4 µg/mL) | 32 (≈ 12.5 µg/mL) | < 4.12 | – |
| CCCNc1nnc(-c2ccncc2)o1 | 1000 (≈ 204 µg/mL) | 1000 (≈ 204 µg/mL) | 1000 (≈ 204 µg/mL) | > 1000 | > 1000 | 1000 (≈ 204 µg/mL) | 500 (≈ 102 µg/mL) | 1000 (≈ 204 µg/mL) | 500 (≈ 102 µg/mL) | 500 (≈ 102 µg/mL) | – | – |
| CCCCCCCCCCCCCCCCCCNc1nnc(-c2ccncc2)o1 | 500 (≈ 207 µg/mL) | 250 (≈ 104 µg/mL) | 500 (≈ 207 µg/mL) | 500 (≈ 207 µg/mL) | 500 (≈ 207 µg/mL) | 250 (≈ 104 µg/mL) | 125 (≈ 51.8 µg/mL) | 250 (≈ 104 µg/mL) | 250 (≈ 104 µg/mL) | 250 (≈ 104 µg/mL) | – | – |
